# From ChEMBL document CHEMBL1137342 (J Med Chem, 2006)
# What was measured:
# D(4) dopamine receptor [1] = biological target: T1, D(4) dopamine receptor (Homo sapiens, UniProt P21917); assay type: functional, cell-based, HEK293
# T1 sequence (P21917 whole entry): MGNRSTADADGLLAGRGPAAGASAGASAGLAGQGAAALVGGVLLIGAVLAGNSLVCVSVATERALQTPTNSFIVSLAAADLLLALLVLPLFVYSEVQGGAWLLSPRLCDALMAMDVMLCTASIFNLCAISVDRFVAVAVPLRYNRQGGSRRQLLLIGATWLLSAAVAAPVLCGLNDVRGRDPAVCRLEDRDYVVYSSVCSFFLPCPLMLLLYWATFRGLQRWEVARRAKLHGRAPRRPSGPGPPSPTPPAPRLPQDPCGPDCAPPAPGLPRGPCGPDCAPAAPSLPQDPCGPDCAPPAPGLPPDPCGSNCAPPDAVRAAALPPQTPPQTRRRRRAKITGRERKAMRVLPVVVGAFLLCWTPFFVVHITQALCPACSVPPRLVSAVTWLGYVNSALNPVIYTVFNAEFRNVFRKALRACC
# D(2) dopamine receptor [2] = biological target: D(2) dopamine receptor (Rattus norvegicus, UniProt P61169); test: Activity at rat dopamine D2L receptor expressed in HEK293 cells assessed as inhibition of forskolin-stimulated cAMP production; assay type: functional, cell-based
# Method in brief: (§1)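 HEK293 cells stably expressing rat D2L, grown in DMEM with 5% fetal clone serum, 5% bovine calf serum and puromycin. Confluent monolayers were treated with ligands diluted in EBSS buffer (pH 7.4) with 5 µM forskolin and 500 µM IBMX. The reaction was stopped with 3% TCA. cAMP was measured in duplicate by [3H]cAMP competition with adrenal binding protein (2-3 h, 4 °C).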
# [3] = biological target: D(2) dopamine receptor (Rattus norvegicus) (UniProt P61169); test: Intrinsic activity at rat dopamine D2L receptor expressed in HEK293 cells assessed as inhibition of forskolin-stimulated cAMP production relative to dopamine; assay type: functional, cell-based
# Method in brief: as §1
# D(1A) dopamine receptor [4] = biological target: D(1A) dopamine receptor (Homo sapiens, UniProt P21728); test: Activity at human dopamine D1 receptor expressed in HEK293 cells assessed as stimulation of cAMP production; assay type: functional, cell-based
# D(1A) dopamine receptor [5] = biological target: D(1A) dopamine receptor (Sus scrofa, UniProt P50130); test: Displacement of [3H]SCH-23390 from dopamine D1-like receptor in porcine striata homogenate
# [6] = biological target: T2, Alpha-2A adrenergic receptor (Homo sapiens, UniProt P08913); test: Binding affinity to human cloned adrenergic alpha 2A receptor
# T2 sequence (P08913 whole entry): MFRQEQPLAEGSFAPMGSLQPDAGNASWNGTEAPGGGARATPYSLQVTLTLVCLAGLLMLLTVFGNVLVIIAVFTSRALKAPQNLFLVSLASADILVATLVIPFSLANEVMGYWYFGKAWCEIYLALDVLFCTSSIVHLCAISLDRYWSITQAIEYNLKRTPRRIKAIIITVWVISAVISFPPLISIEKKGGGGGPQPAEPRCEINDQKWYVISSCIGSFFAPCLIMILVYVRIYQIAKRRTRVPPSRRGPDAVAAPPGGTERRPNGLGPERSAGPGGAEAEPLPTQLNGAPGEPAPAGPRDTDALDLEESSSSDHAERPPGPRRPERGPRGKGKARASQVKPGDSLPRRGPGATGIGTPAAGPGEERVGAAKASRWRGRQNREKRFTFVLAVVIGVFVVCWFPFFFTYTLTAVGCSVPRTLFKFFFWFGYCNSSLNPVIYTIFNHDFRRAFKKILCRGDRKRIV
# [7] = biological target: T3, Alpha-2B adrenergic receptor (Homo sapiens, UniProt P18089); test: Binding affinity to human cloned adrenergic alpha 2B receptor receptor
# T3 sequence (P18089 whole entry): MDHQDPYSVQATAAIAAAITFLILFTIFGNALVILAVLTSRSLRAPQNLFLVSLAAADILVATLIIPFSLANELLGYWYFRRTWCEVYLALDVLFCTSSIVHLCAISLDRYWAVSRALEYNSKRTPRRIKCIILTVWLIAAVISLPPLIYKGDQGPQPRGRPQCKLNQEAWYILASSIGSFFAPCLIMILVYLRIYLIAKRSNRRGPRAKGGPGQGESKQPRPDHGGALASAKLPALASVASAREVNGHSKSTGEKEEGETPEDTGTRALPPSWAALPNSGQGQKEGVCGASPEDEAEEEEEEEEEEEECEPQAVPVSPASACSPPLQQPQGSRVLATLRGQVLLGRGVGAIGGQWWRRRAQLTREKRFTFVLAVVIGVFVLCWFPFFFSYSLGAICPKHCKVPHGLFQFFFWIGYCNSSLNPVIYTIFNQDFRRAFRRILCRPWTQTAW
# D(4) dopamine receptor [8] = biological target: T1, D(4) dopamine receptor; test: Binding affinity to human cloned dopamine D4 receptor
# D(2) dopamine receptor [9] = biological target: D(2) dopamine receptor (Homo sapiens, UniProt P14416); test: Binding affinity to human cloned dopamine D2 receptor
# D(3) dopamine receptor = D(3) dopamine receptor (Homo sapiens, UniProt P35462); test: Binding affinity to human cloned dopamine D3 receptor
# D(1B) dopamine receptor = D(1B) dopamine receptor (Homo sapiens, UniProt P21918); test: Binding affinity to human cloned dopamine D5 receptor
# [10] = biological target: T4, Alpha-2C adrenergic receptor (Homo sapiens, UniProt P18825); test: Binding affinity to human cloned adrenergic alpha 2C receptor receptor
# T4 sequence (P18825 whole entry): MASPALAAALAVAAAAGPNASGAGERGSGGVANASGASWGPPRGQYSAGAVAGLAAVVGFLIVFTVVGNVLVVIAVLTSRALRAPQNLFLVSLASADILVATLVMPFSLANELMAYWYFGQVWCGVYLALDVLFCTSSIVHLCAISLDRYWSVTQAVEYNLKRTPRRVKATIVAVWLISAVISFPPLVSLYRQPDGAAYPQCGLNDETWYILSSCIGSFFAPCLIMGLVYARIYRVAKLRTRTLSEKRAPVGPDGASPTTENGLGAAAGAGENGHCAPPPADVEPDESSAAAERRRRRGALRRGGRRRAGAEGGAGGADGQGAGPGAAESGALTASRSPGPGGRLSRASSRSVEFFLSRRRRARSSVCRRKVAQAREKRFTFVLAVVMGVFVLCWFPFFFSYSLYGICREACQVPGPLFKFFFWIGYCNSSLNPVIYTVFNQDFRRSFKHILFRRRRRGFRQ
# D(2) dopamine receptor (Rattus norvegicus), sequence (P61169 whole entry): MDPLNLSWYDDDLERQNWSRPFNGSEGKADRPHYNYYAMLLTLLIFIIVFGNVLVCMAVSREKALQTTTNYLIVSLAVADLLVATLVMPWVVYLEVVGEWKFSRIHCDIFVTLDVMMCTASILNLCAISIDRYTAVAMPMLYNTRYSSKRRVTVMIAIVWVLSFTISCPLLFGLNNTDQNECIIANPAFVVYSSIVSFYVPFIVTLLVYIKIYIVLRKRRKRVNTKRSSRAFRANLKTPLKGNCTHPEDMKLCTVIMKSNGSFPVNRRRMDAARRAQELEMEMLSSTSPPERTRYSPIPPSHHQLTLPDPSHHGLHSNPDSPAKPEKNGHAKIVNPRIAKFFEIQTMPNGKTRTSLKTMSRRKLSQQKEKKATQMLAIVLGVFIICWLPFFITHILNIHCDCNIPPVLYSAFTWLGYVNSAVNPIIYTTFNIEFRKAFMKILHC
# D(2) dopamine receptor (Rattus norvegicus, UniProt P61169), sequence (P61169 whole entry): as above
# D(3) dopamine receptor, sequence (P35462 whole entry): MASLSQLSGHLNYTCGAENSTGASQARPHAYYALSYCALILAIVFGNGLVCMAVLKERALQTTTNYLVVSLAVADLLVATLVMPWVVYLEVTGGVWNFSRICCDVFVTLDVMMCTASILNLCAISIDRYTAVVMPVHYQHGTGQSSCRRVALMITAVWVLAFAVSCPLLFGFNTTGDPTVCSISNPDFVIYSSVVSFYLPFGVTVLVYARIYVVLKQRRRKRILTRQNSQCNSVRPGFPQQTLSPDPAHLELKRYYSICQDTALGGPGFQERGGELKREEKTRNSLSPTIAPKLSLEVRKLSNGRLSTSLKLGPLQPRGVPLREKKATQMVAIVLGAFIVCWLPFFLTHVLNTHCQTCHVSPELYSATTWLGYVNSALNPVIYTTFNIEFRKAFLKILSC
# D(1B) dopamine receptor, sequence (P21918 whole entry): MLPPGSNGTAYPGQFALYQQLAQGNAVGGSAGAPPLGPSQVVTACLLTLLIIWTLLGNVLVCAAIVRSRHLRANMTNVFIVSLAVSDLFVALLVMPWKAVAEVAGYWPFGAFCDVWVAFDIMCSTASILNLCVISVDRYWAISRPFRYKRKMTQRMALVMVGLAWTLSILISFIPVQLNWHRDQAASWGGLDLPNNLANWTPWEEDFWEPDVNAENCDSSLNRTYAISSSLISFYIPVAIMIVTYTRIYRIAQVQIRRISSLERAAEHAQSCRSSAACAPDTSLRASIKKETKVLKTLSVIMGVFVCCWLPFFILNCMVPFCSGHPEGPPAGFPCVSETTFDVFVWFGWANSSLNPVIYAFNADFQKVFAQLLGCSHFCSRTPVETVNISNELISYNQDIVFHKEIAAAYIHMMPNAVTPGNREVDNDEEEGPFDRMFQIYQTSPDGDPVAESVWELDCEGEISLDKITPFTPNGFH
# D(2) dopamine receptor (Homo sapiens, UniProt P14416), sequence (P14416 whole entry): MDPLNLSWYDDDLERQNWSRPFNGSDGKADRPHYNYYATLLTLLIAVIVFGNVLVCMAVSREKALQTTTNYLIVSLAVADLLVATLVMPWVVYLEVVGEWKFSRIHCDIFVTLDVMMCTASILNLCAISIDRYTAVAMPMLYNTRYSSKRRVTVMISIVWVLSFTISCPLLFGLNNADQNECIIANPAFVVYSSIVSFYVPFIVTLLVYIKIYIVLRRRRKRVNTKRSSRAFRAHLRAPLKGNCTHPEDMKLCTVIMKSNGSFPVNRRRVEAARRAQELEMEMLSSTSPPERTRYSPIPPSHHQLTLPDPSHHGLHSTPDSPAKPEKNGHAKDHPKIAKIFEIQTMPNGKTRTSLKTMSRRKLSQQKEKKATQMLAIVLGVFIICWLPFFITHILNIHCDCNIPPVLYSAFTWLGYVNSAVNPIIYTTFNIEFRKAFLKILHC
# D(1A) dopamine receptor (Homo sapiens, UniProt P21728), sequence (P21728 whole entry): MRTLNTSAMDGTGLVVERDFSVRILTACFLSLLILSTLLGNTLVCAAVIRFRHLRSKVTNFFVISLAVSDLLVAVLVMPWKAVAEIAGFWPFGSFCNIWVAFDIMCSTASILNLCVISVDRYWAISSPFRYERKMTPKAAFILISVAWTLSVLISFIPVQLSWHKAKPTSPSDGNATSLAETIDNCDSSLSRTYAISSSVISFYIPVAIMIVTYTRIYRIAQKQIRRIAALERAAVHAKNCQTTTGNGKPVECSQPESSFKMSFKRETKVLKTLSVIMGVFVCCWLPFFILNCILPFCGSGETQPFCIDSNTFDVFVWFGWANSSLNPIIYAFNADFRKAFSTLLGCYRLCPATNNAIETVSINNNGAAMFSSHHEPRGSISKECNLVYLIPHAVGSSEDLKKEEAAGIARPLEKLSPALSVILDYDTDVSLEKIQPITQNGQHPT
# D(1A) dopamine receptor (Sus scrofa, UniProt P50130), sequence (P50130 whole entry): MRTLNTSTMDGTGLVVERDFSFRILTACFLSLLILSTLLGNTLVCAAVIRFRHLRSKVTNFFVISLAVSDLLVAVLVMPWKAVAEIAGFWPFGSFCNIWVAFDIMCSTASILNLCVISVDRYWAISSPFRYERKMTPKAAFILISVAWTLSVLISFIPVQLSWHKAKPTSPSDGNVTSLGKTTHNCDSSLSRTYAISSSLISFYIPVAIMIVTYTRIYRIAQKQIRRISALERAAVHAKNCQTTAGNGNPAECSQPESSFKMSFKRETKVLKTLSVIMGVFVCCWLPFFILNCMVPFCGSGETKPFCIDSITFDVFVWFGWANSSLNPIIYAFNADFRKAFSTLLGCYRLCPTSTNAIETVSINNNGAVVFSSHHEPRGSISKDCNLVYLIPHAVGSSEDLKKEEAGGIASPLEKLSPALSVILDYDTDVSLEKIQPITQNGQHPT
SMILES,EC50 (D(4) dopamine receptor [1]) [nM],EC50 (D(2) dopamine receptor [2]) [nM],Intrinsic activity [3] [%],other results
"Oc1cc2c(cc1O)[C@H]1c3ccccc3CN[C@@H]1CO2 (single isomer, unassigned)",95,> 10000,,
NCCc1ccc(O)c(O)c1,,,100,
CCCN1Cc2ccccc2C2c3cc(O)c(O)cc3OCC21 (racemic),21,1600,92,EC50 (D(1A) dopamine receptor [4]): 1100 nM; Ki (D(1A) dopamine receptor [5]): 330 nM
CCCN1CCC[C@@H]2Cc3n[nH]cc3C[C@H]21,,,95,
"Oc1cc2c(cc1O)[C@@H]1c3ccccc3CN[C@H]1CO2 (single isomer, unassigned)",230,> 10000,,
Oc1cc2c(cc1O)[C@H]1c3ccccc3CN[C@@H]1CC2,,,70,
Oc1cc2c(cc1O)C1c3ccccc3CNC1CO2 (racemic) [DOXANTHRINE],110,> 10000,,Ki [6]: 180 nM; Ki [7]: 10 nM; Ki (D(4) dopamine receptor [8]): 90 nM; Ki (D(2) dopamine receptor [9]): 1910 nM; Ki (D(3) dopamine receptor): 390 nM; Ki (D(1B) dopamine receptor): 7 nM; Ki [10]: 2 nM
